ChEMBL document CHEMBL2163190, “Synthesis and evaluation of substituted chroman-4-one and chromone derivatives as sirtuin 2-selective inhibitors” (J Med Chem, 2012)
Activity calls are given as the source filed them. The rule behind the calls is not given here.

Columns and labels:
[1] = molecular target: T1, NAD-dependent protein deacetylase sirtuin-2 (Homo sapiens) (UniProt Q8IXJ6); assay: Inhibition of human recombinant GST-tagged SIRT2 preincubated at 200 uM for 5 mins measured after 1 hr by Fluor de Lys-based fluorescence assay
T1 sequence (whole entry): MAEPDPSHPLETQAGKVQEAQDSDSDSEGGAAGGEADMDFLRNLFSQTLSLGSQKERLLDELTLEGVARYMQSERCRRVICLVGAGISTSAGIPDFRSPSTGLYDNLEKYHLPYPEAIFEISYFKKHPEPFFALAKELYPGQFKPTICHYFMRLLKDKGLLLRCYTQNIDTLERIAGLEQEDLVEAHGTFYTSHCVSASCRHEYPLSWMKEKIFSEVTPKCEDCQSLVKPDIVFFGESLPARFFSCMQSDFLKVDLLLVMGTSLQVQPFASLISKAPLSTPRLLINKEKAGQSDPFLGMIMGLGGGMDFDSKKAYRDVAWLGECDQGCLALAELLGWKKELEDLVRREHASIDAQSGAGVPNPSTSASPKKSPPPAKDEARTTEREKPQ
How it was run: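 GST-SIRT2 assay with Fluor de Lys KI179 substrate at 0.7 Km (Km 198 μM) and NAD+ at 0.9 Km (Km 547 μM), in HDAC buffer with 1 mg/mL BSA. Substrate, NAD+ and compound (200 μM, DMSO) were preincubated 5 min at RT, then enzyme added for 1 h at 37 °C. Developer plus nicotinamide (2 mM) was added for 45 min at 37 °C. Read at ex 355/em 460 nm; n = 3, SD.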

[2] = molecular target: T2, NAD-dependent protein deacetylase sirtuin-3, mitochondrial (Homo sapiens) (UniProt Q9NTG7); assay: Inhibition of recombinant His-tagged SIRT3 preincubated at 200 uM for 5 mins measured after 1hr by Fluor de Lys-based fluorescence assay
T2 sequence (whole entry): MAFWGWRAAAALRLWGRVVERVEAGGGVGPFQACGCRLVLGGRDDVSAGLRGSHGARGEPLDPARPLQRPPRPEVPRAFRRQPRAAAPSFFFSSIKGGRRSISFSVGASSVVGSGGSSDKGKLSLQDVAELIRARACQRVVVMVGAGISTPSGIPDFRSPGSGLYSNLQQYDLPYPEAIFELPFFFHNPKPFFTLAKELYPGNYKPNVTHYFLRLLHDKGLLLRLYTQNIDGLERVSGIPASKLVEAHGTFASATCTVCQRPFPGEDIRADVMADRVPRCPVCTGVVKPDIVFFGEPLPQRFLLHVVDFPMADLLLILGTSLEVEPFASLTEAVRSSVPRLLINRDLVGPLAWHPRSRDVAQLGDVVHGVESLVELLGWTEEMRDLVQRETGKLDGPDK
How it was run: (§1)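 Fluor de Lys assay with compound at 200 μM in DMSO. […] Substrate was used at 0.7 Km and NAD+ at 0.9 Km. Preincubated 5 min at RT, then enzyme for 1 h at 37 °C, then developer/nicotinamide for 45 min at 37 °C. Read at ex 355/em 460 nm.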

[3] = molecular target: T3, NAD-dependent protein deacetylase sirtuin-1 (Homo sapiens) (UniProt Q96EB6); assay: Inhibition of recombinant GST-tagged SIRT1 preincubated at 200 uM for 5 mins measured after 1hr by Fluor de Lys-based fluorescence assay; how it was run: as §1
T3 sequence (whole entry): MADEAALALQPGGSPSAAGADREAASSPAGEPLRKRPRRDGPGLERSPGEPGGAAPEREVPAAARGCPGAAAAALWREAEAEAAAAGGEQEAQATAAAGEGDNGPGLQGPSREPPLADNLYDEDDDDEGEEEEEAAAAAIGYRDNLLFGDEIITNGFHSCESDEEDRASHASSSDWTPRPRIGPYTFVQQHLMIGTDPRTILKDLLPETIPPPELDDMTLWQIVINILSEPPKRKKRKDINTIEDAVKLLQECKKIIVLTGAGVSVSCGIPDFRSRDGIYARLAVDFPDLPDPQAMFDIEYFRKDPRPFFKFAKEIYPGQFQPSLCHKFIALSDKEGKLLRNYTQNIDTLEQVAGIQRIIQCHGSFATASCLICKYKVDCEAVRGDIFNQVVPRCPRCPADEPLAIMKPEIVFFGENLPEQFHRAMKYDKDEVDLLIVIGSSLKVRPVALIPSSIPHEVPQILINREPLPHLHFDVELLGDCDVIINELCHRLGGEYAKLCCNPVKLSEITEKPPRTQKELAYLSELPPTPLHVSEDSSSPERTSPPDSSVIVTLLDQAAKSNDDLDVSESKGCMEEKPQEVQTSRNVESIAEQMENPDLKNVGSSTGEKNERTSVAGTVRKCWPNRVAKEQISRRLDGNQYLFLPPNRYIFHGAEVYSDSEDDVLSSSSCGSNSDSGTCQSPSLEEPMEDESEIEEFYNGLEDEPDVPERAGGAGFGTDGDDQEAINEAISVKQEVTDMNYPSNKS

[4] = molecular target: T4, NAD-dependent protein deacetylase sirtuin-2 (Homo sapiens, UniProt Q8IXJ6); assay: Inhibition of human recombinant GST-tagged SIRT2 preincubated for 5 mins measured after 1 hr by Fluor de Lys-based fluorescence assay
T4 sequence (Q8IXJ6 whole entry): T1 sequence (whole entry)
How it was run: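 Fluorogenic GST-SIRT2 assay using KI179 at 0.7 Km and NAD+ at 0.9 Km, in BSA-supplemented HDAC buffer. Compound, substrate and NAD+ were preincubated 5 min at RT, then enzyme added for 1 h at 37 °C, followed by developer/nicotinamide for 45 min at 37 °C. Fluorescence read at 355/460 nm.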

[5] = molecular target: T1, NAD-dependent protein deacetylase sirtuin-2 (Homo sapiens); assay: Inhibition of SIRT2 using RSTGGK(Ac)APRKQ as substrate assessed as inhibition of [14C]nicotinamide release at 200 uM after 1h by TLC
How it was run: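 Recombinant GST-SIRT2 started the reaction with [carbonyl-14C]NAD+ (43.2 nCi) and acetylated peptide RSTGGK(Ac)APRKQ (196 μM). Buffer was HDAC assay buffer plus 1 mg/mL BSA, with compound at 200 μM final in DMSO. Incubated 1 h at 37 °C. The whole mixture was run on silica TLC in ethanol/2.5 M ammonium acetate (80:20), exposed overnight to X-ray film, and [14C]nicotinamide quantified by densitometry.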

[6] = molecular target: T1, NAD-dependent protein deacetylase sirtuin-2 (Homo sapiens); assay: Inhibition of human SIRT2 assessed as inhibition of deacetylation of rat stem cell acetylated alpha-tubulin at 200 uM after 30 to 60 mins by Western blot analysis
How it was run: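 Acetylated α-tubulin (0.5 μg) isolated from rat stem cells was incubated with recombinant GST-SIRT2, NAD+ (500 μM) and compound (200 μM final, DMSO vehicle) in SIRT assay buffer for 30 or 60 min at 37 °C. Samples were resolved on 10% SDS-PAGE and blotted to nitrocellulose. Probed with anti-acetylated tubulin mAb 6-11B-1 (1:8000, 2 h, RT), then HRP anti-mouse secondary (1:50000, 2 h).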

Row | inhibition [1] [%] | inhibition [2] [%] | inhibition [3] [%] | IC50 [4] [µM] | inhibition [5] [%] | inhibition [6] | SMILES
1 | 28 | – | – | – | – | – | CCCCCC1CC(=O)c2cccc(Br)c2O1 (racemic)
2 | 82 | < 10 | < 10 | 5.5 | – | – | CCCCCc1cc(=O)c2cc(Cl)cc(Br)c2o1
3 | 91 | < 10 | < 10 | 1.5 | – | – | CCCCC[C@H]1CC(=O)c2cc(Cl)cc(Br)c2O1
4 | 53 | – | – | – | – | – | O=C1CC(CCc2c[nH]c3ccccc23)Oc2c(Br)cc(Cl)cc21 (racemic)
5 | 27 | – | – | – | – | – | Cc1ccc(S(=O)(=O)n2cc(CCC3CC(=O)c4cc(Cl)cc(Br)c4O3)c3ccccc32)cc1 (racemic)
6 | 20 | – | – | – | – | – | CCCCCC1CC(=O)c2cc(OC)ccc2O1 (racemic)
7 | 76 | < 10 | < 10 | 10.6 | – | – | CCCC1CC(=O)c2cc(Cl)cc(Br)c2O1 (racemic)
8 | 70 | < 10 | < 10 | 4.5 | – | – | CCCCC[C@@H]1CC(=O)c2cc(Cl)cc(Br)c2O1
9 | 58 | – | – | – | – | – | CCCCCC1CC(=O)c2cc([N+](=O)[O-])ccc2O1 (racemic)
10 | 83 | < 10 | < 10 | 6.2 | – | – | CCCCCC1CC(=O)c2cc(C)cc(C)c2O1 (racemic)
11 | 4.9 | – | – | – | – | – | CCCCCC1CC(=O)c2ccccc2O1 (racemic)
12 | 88 | < 10 | < 10 | 4.3 | 66 | Active | CCCCCC1CC(=O)c2cc(Cl)cc(Br)c2O1 (racemic)
13 | 38 | – | – | – | – | – | CCCCCC1CCc2cc(Cl)cc(Br)c2O1 (centres undefined)
14 | 38 | – | – | – | – | – | CCCCCC1C=Cc2cc(Cl)cc(Br)c2O1 (centres undefined)
15 | 52 | – | – | – | – | – | CC(C)C1CC(=O)c2cc(Cl)cc(Br)c2O1 (racemic)
16 | 31 | – | – | – | – | – | CCCCCC1CC(O)c2cc(Cl)cc(Br)c2O1 (mixture of isomers)
17 | 55 | – | – | – | – | – | CCCCCC1CC(=O)c2cc(Cl)ccc2O1 (racemic)
18 | 20 | – | – | – | – | – | O=c1cc(-c2ccccc2)oc2c(Br)cc(Cl)cc12
19 | 57 | – | – | – | – | – | CCCCCCCC1CC(=O)c2cc(Cl)cc(Br)c2O1 (racemic)
20 | 92 | < 10 | < 10 | 1.5 | – | – | CCCCCC1CC(=O)c2cc(Br)cc(Br)c2O1 (racemic)
21 | 30 | – | – | – | – | – | CCCCCC1CC(=O)c2cc(F)cc(F)c2O1 (racemic)
22 | 18 | – | – | – | – | – | CCCCCC1CC(=O)c2ccc(F)cc2O1 (racemic)
23 | 81 | 16 | < 10 | 6.8 | – | – | O=C1CC(CCc2ccccc2)Oc2c(Br)cc(Cl)cc21 (racemic)
